Screening data as filed in PubChem BioAssay.
Ba/F3 V617F tox – loss of viability in JAK2V617F-driven Ba/F3 cells; AID 1446; inhibition, % at 5.6 µM; hit rate 1.1% among 220,000; Ba/F3 EpoR-JAK2V617F viability, ATP luminescence;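 active = inhibition above the campaign mean plus 3 SD over all tested compounds, cut at about 24% in these data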;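 note: cytokine-independent growth of Ba/F3 cells driven by EpoR plus mutant JAK2; 0% = DMSO-treated cells and 100% = JAK inhibitor I control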
IEC-6 cytotox – kills IEC-6 intestinal cells in KLF5 counter-screen; IEC-6 cytotoxicity, luminescence viability; inhibition, % at 5 µM; hit rate 0.78% among 290,000; AID 1825; in the data active = inhibition above about 22%;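 note: 0% = plate median of test compound wells and 100% = cytotoxic reference compound wells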
BaF3 tox – reduces parental Ba/F3 cell viability, JAK2V617F counter-screen; CellTiter-Glo ATP luminescence; inhibition, % at 5.6 µM; hit rate 1.1% among 220,000;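 active = inhibition above a per-campaign cutoff, the mean inhibition of all tested compounds plus 3 SD, cut at about 27% in these data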;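 note: 0% = DMSO wells and 100% = JAK Inhibitor I control wells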
MT stabilize HCS – microtubule stabilizers in HeLa cells; hit rate 0.83% among 200,000; AID 2205; % tubulin-high responders, % at 10 µM; HeLa tubulin immunostaining HCS, 24 h; share of cells brighter than vehicle mean+2SD;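 active = plate Z-score above 3 for both tubulin-high and condensed-nucleus cell shares, with cell loss under 80%, at 10 µM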;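 note: anti alpha tubulin signal scored within the nucleus-defined area of each cell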
APP 5UTR inh – APP translation inhibition | SH-SY5Y APP 5'UTR-luciferase reporter, luminescence | inhibition, % at 2 µM | hit rate 0.82% among 190,000 | AID 1285;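 active = inhibition above a set limit, derived from the sample mean plus 3 SD, cut at about 45% in these data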
b-catenin transl – beta-catenin nuclear translocation modulation; nuclear translocation activity, % at 5 µM; AID 1665; hit rate 0.3% among 190,000; HeLa beta-catenin nuclear translocation, immunofluorescence imaging;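 active = nuclear translocation activity above 50% at 5 µM, with a well cell count of 50 or more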;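 note: per-cell ratio of nuclear to cytoplasmic median beta-catenin stain intensity; plate controls were DMSO negative control for no effect and GSK-3 inhibitor IX positive control for full effect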
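Test system: human HeLa cells, endogenous beta-catenin. Times: 24 h compound exposure, 37°C. Measured by: beta-catenin immunofluorescence imaging with DAPI.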
Starred values were filed as active, the others as inactive; ? = inconclusive; nt = not tested or not shown. Most compounds without a hit are left out; they make up all but 2.2% or so of the library.

SMILES | Ba/F3 V617F tox | IEC-6 cytotox | BaF3 tox | MT stabilize HCS | APP 5UTR inh | b-catenin transl
CNC[C@@H](CC1CCCCC1)NC[C@H](CC(C)C)NCCc1cccc(C(F)(F)F)c1 | nt | -6.4 | nt | nt | nt | nt
O=C(Nc1nc2ccc(F)cc2s1)c1ccccn1 | 6.2 | 71.2* | 13.5 | 2.6 | -30.0 | 0.9
CCC(CNC(=O)c1c(C)nn(-c2ccccc2)c1Cl)c1ccccc1 (stereo not given) | nt | -5.2 | nt | nt | nt | nt
Cc1ccccc1NC(=S)c1ccc2ccccc2n1 | nt | 3.4 | nt | nt | nt | nt
Cc1cc(N2CCN(C(c3ccccc3)c3ccccc3)CC2)n2ncnc2n1 | -2.9 | -0.7 | -1.5 | 6.1 | 2.2 | -0.7
Cc1ccccc1NCC(=O)N/N=C\c1ccc2c(c1)OCO2 | 1.9 | -0.8 | 6.1 | 1.9 | -19.4 | -4.9
CN(C)CCCNC(=O)CCc1ncc(C(F)(F)F)cc1Cl | -3.8 | 2.0 | -3.8 | 2.3 | -21.7 | 1.6
c1ccc(-c2ccc(-c3nc(-c4ccccn4)no3)cc2)cc1 | 11.9 | 8.0 | 12.4 | 2.1 | 46.1* | 3.0
O=C(Nc1cc(S(=O)(=O)Nc2ccc(Cl)cc2)ccc1O)c1ccc(S(=O)(=O)N2CCCCCC2)cc1 | 3.4 | 6.0 | 1.3 | 2.5 | 8.1 | -1.3
CC(C)c1csc(CN2CCCC(CCC(=O)NCc3ccccc3F)C2)n1 (stereo not given) | 2.9 | 6.5 | 7.1 | 24.9* | -18.0 | 2.8
Cc1ccc2[nH]c(=O)c(CN(CC3CCCO3)C(=S)Nc3ccccc3)cc2c1 (stereo not given) | 0.6 | -6.5 | 6.0 | 12.0* | 9.2 | 0.0
CCOC(=O)c1c(N)sc(C(=O)OC)c1C | -3.9 | 1.4 | 1.4 | 1.3 | -1.6 | 0.2
COc1ccc(/C=C/C2=CCN(Cc3ccc(OC)cc3)CC2)cc1 | 16.4 | -5.3 | 37.7* | 2.0 | 12.7 | nt
C=CCn1c(O)c(N=NC(=O)c2ccc3c(c2)OCO3)c2ccccc21 | -3.2 | -1.5 | -0.7 | 1.2 | 49.6* | -0.1
O=C(/C=C/c1cccnc1)/C=C/c1cccnc1 | 94.7* | 49.1* | 102.8* | nt | nt | 6.8
CCC(CO)[n+]1c(C)cc(/C=C2\Sc3ccccc3N2Cc2ccccc2)cc1C (stereo not given) | 68.5* | 4.5 | 61.2* | 5.9 | -12.0 | 16.5
Brc1ccc2ncnc(NCc3ccccc3)c2c1 | 0.9 | 11.9 | 9.6 | 3.4 | 8.9 | 2.7
CC(=O)Oc1c(C)c(=O)n(C)c2ccccc12 | 66.0* | 0.0 | 42.3* | 2.4 | -16.4 | -5.4
Cc1cc(C)n(-c2nc(Nc3ccccc3C(F)(F)F)nc(-n3nc(C)cc3C)n2)n1 | -2.1 | 39.0* | 5.1 | 1.9 | 41.6 | 2.3
OCCNc1cnc2ccccc2n1 | -2.2 | 4.8 | -2.8 | 3.6 | 49.2* | 1.2
COc1ccc(NS(=O)(=O)c2cc(NC(=O)CC3CCCC3)ccc2N2CCOCC2)cc1 | 7.4 | -4.3 | 32.2* | 4.1 | 14.1 | 1.8
Cc1ccc2cccc(Oc3ccc([N+](=O)[O-])cc3[N+](=O)[O-])c2n1 | 1.6 | -3.1 | 2.0 | 15.8* | 22.2 | nt
CC(=O)c1c(C)oc2ccc(N(C(C)=O)S(=O)(=O)c3cccc4cccnc34)cc12 | 27.4* | 7.3 | 36.9* | nt | nt | -0.5
Cc1cc(C)c2c(c1)/C(=N/NS(=O)(=O)c1ccc(Br)cc1)CCC2 | -4.6 | 2.9 | 1.1 | 1.3 | 81.0* | 2.4
Clc1ccc(CSc2ncnc3nc[nH]c23)cc1 | 4.9 | -3.3 | 6.8 | 4.8 | -6.8 | 1.7
SMILES | Ba/F3 V617F tox | IEC-6 cytotox | BaF3 tox | MT stabilize HCS | APP 5UTR inh | b-catenin transl
CCCCOc1ccc(C(=O)C(CN2CCOCC2)c2ccccc2)cc1 (stereo not given) | 11.7 | 0.6 | 3.8 | 5.3 | 5.3 | ?
Cc1cc2c(cc(C(=O)OCC(=O)NCc3ccco3)n2C)s1 | -4.6 | 11.5 | -4.4 | 50.9* | -13.4 | 43.9
CCOCCCNC(=O)C1(O)c2cc(Br)ccc2NC(=O)N1c1ccc(OCC)cc1 (stereo not given) | nt | 0.4 | nt | nt | nt | nt
O=C(O)C1OC(Oc2cc3oc(-c4ccccc4)cc(=O)c3c(O)c2O)C(O)C(O)C1O (stereo not given) | -4.2 | -21.1 | 3.3 | 3.5 | 6.1 | nt
COc1ccc(COc2cc(-c3cccc(OC)c3)nc3ccc(N)cc23)cc1 | 80.7* | 5.6 | 83.7* | 7.2 | 95.6* | nt
CCCc1cc(C(=O)N2CCC(n3nccc3NC(=O)c3ccc(OC)cc3)CC2)no1 | nt | 6.5 | nt | nt | nt | nt
CCn1ccc(=N)cc1 | 3.4 | 0.0 | 4.9 | 1.5 | -16.4 | -1.3
CCC(C)[C@H](NS(=O)(=O)c1ccc(C)cc1)C(=O)N1CCC(C(=O)N2CCC(C(N)=O)CC2)CC1 (stereo not given in full) | nt | 5.5 | nt | nt | nt | nt
